Source: PubChem BioAssay (Sanford-Burnham Center for Chemical Genomics)
Sampled rows, rich in hits. Any-hit rate of the full collection: about 1.4%.
APOBEC3G inh: blocks human APOBEC3G single-stranded DNA deamination; Q9HC16; recombinant A3G, ssDNA deamination FAM/TAMRA fluorescence; inhibition, % at 20 µM; actives 0.28% (n = 330,000); AID 493012;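 active = inhibition of at least 40% at 20 µM, with no more than 30% in the related APOBEC3A deaminase screen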;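 also: plate controls were DMSO wells with A3G for no effect and wells lacking A3G enzyme for full effect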
Target sequence (Q9HC16 whole entry, looked up): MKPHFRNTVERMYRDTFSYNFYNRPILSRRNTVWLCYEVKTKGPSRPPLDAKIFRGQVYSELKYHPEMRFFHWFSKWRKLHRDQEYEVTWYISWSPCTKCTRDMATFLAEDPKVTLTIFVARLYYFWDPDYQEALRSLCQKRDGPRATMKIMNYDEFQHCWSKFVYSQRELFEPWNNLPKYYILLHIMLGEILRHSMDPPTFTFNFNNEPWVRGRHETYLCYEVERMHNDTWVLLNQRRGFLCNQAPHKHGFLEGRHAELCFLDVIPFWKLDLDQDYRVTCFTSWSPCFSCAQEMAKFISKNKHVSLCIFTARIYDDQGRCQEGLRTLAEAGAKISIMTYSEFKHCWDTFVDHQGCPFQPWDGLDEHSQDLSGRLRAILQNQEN
hiPSC survival: enhancers of human iPSC single-cell survival | AID 602274 | survival enhancement, % at 20 µM | actives 0.044% (n = 360,000) | hiPSC single-cell survival, ATPlite luminescence; 100% = ROCK inhibitor wells, 0% = DMSO; in the data active = survival enhancement above about 18%;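 also: cells exposed to compounds for 16 hours before the ATP read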
HKDC1 inh: inhibitors of human hexokinase HKDC1 | Q2TB90 | recombinant HKDC1, G6PDH/diaphorase resazurin coupled fluorescence | inhibition, % at 20 µM | actives 0.16% (n = 340,000) | AID 493160;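 active = inhibition above about 35% when tested at 20 µM, limit read from the data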;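 also: plate controls were DMSO wells with enzyme for no effect and DMSO wells lacking enzyme for full effect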
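Material – in-house recombinant HK5 (HKDC1) enzyme · Quantity – HKDC1 at 5 µg/mL · Buffer or medium – pH 8.0 Tris buffer with 10 mM MgCl2 · Reagent – glucose with 1 mM ATP · Dosing – single 20 µM dose · Times – reaction time 90 min, room temperature, protected from light · Technique – resorufin fluorescence at 613 nm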
APOBEC3A inh: inhibitors of human APOBEC3A DNA deaminase; P31941; inhibition, % at 20 µM; recombinant A3A, FAM/TAMRA ssDNA deamination fluorescence; actives 0.41% (n = 330,000);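 active = at least 40% inhibition at 20 µM here, with at most 30% in a related deaminase screen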;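 also: plate controls were A3A with DMSO for no effect and wells lacking A3A enzyme for full effect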
Target sequence (P31941 whole entry, looked up): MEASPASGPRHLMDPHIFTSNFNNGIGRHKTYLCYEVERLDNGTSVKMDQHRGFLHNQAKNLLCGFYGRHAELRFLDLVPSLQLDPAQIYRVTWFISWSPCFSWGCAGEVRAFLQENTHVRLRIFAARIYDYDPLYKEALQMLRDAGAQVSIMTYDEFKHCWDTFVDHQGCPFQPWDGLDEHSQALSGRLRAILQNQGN
PfGluPho inh: PfG6PD (Plasmodium falciparum) enzyme inhibition; PfGluPho enzyme, NADPH resazurin-diaphorase fluorescence; inhibition, % at 20 µM; actives 0.78% (n = 350,000); AID 504690;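 active = inhibition reaching at least a set limit at 20 µM in the primary screen, cut at about 59% in these data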;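 also: 0% = DMSO wells with substrate and 100% = DMSO wells lacking glucose-6-phosphate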
APOBEC3A confirm: APOBEC3A (human) deaminase inhibition, confirmed; shares compounds with APOBEC3A inh; recombinant A3A, ssDNA deaminase UDG fluorescence assay; inhibition, % at 20 µM; actives 63% (n = 1,400); AID 493151;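 active = inhibition reaching a set limit, 80% of the first screen's cutoff, at 20 µM in any replicate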;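 also: plate controls were DMSO wells with A3A for no effect and wells lacking A3A enzyme for full effect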
UDG ctr A3A: counter-screen for APOBEC3A inhibitors: UDG; shares compounds with APOBEC3A inh; UDG counterscreen, FAM/TAMRA uracil oligo fluorescence; inhibition, % at 20 µM; 1,000 tested, under 10 active; AID 504714; call rule not given here
* hit, by the source's call; / = no result given.

SMILES	APOBEC3G inh	hiPSC survival	HKDC1 inh	APOBEC3A inh	PfGluPho inh	APOBEC3A confirm	UDG ctr A3A
CCOC(=O)CN1C(=O)S/C(=C\c2ccc(-c3cccc(C(=O)O)c3C)o2)C1=O	-5.0	2.9	3.5	5.9	16.4	/	/
Cc1ccc(OCC(=O)Nc2ccc(S(=O)(=O)N(C)C3CCN(C)CC3)cc2)c(C)c1	15.8	-0.6	-4.2	43.1*	14.5	55.0*	-2.7
NC(=S)Nn1c(-c2ccccc2)nc2ccccc2c1=O	-3.2	-1.3	-2.6	41.6*	2.1	1.9	-3.0
O=C(CN1C(=O)S/C(=C\c2ccc(-c3cc(C(=O)O)ccc3Cl)o2)C1=O)Nc1ccc2c(c1)OCO2	-3.4	-0.3	/	49.7*	/	3.1	4.0
O=C1c2ccccc2OC2(C=Cc3ccccc3O2)N1Cc1ccccc1 (stereo not drawn)	-7.0	0.0	5.0	-4.9	-10.6	/	/
N/C(=N\OC(=O)Cc1ccc([N+](=O)[O-])cc1)c1ccc([N+](=O)[O-])cc1	-6.9	-0.2	4.3	53.4*	-8.9	-3.7	-1.7
Cc1ccc(S(=O)(=O)N(CC(=O)O)Cc2ccco2)cc1	12.3	-0.7	1.2	51.6*	5.2	56.3*	0.9
COc1ccccc1N1CCN(/N=C/c2ccccc2C(=O)O)CC1	-1.9	0.3	-5.9	-3.4	0.6	/	/
CCn1cc(S(=O)(=O)Nc2cc(C)ccc2F)cn1	0.2	-0.3	-3.6	1.2	-7.8	/	/
Cn1nnnc1SCC(=O)Nc1ccc(Br)cc1Cl	14.9	5.0	-2.1	49.7*	1.8	49.0*	-1.1
CC(OC(=O)c1cccnc1Cl)C(=O)Nc1ccc2c(c1)OCO2 (stereo not drawn)	-6.0	-0.3	-3.3	-2.0	5.1	/	/
CCn1c(-c2ccccc2Cl)nn(CC(=O)Nc2ccccc2C)c1=S	13.2	1.1	-6.6	66.4*	0.8	23.9	/
CC1(C)Oc2ccc3ccc(=O)oc3c2C(/C=N/O)=C1Cl	7.6	-0.7	-2.4	66.9*	-6.5	53.8*	-2.0
COc1ccc(-c2csc(N(CCCN(C)C)C(=O)c3ccccc3F)n2)cc1	-8.8	-0.4	1.4	47.8*	14.5	-6.5	-1.0
Cc1cccc(/C=N/NC(=O)c2c(-c3ccccc3)noc2C)c1O	-6.1	-0.5	-25.0	-5.1	16.6	/	/
CCOc1ccc(Nc2cc(C)nc(N3CCOCC3)n2)cc1	-1.9	3.2	-10.8	7.5	-2.6	/	/
O=C(NCc1ccccc1CN1CCCCC1)c1ccccc1N1CCCC1=O	14.2	0.2	-5.2	56.9*	-1.8	60.5*	-2.7
CCC(=O)Nc1c2c(nn1-c1ccc(F)cc1)CS(=O)(=O)C2	-2.0	-0.3	-6.7	0.8	-8.2	/	/
CC(C)c1nnc(NC(=O)COc2ccc3c(c2)OCO3)s1	-15.0	1.4	-4.0	-2.4	8.2	/	/
Cc1ccc(N(C)C(=O)n2cnc3ccccc32)cc1	-5.8	1.0	-12.4	52.5*	1.3	-0.5	-2.7
O=c1c(CO)cc(CO)cc(CO)c1O	-2.3	1.1	-4.9	-0.3	-7.7	/	/
CC1=CC(C)C(CN(CCC[N+](C)(C)C)C(=O)Nc2ccccc2)C(C)C1 (stereo not drawn)	24.9	0.1	-1.6	58.1*	10.9	27.8*	-2.1
CCN1/C(=C2\C(=O)N(c3ccccc3)N=C2C)C=Cc2cc(C)ccc21	17.6	-2.6	-14.0	49.3*	-18.3	20.5	/
CCOc1ccc(-c2c(C(=O)N/N=C/c3sccc3C)nnn2-c2nonc2N)cc1	-2.5	0.7	-3.1	-0.4	9.5	/	/
C[N+]1(C2CCC3CCCC2C3O)CCCC1 (stereo not drawn)	9.9	6.1	1.6	59.1*	-5.5	73.8*	-0.5
SMILES	APOBEC3G inh	hiPSC survival	HKDC1 inh	APOBEC3A inh	PfGluPho inh	APOBEC3A confirm	UDG ctr A3A
Nc1nonc1-n1nnc(C(=O)N/N=C/c2cccs2)c1-c1ccc2c(c1)OCO2	4.1	0.5	5.3	4.1	51.3	/	/
CCOc1ccc(Nc2nc(NCC3CCCO3)c3ccccc3n2)cc1 (stereo not drawn)	-5.5	-1.2	-1.3	-1.6	0.8	/	/
O=C(CSc1ncccn1)N1CCN(C(c2ccccc2)c2ccccc2)CC1	8.0	0.6	3.4	47.3*	-7.0	69.9*	-2.0
Cc1cc(C)cc(N2CC(c3nc4ccccc4n3C)CC2=O)c1 (stereo not drawn)	21.4	2.6	-6.7	58.4*	11.4	45.9*	-0.8
CN1CCC(N(C)S(=O)(=O)c2ccc(NC(=O)COc3ccc(Br)cc3Cl)cc2)CC1	-5.8	-0.6	-0.2	41.6*	3.6	48.3*	2.0
Cc1cccc(-c2nc3ccccc3c(=O)n2NC(=O)c2ccc([N+](=O)[O-])c(C)c2)c1	-12.5	-2.2	-5.9	49.0*	-27.6	-8.3	-0.2
O=C(Sc1cccc2cccnc12)c1ccc(F)cc1	-1.5	/	/	0.7	/	/	/
COc1ccc2[nH]c3c(c2c1)CCN1C(=O)C(CC(=O)NCC24CC5CC(CC(C5)C2)C4)C[C@H](C(=O)N(C(C)C)C(C)C)[C@@]31C (stereo partly drawn)	-3.5	-3.4	3.5	-0.2	14.7	/	/
O=C(NC1=NCCS1)C1CCN(S(=O)(=O)c2cc([N+](=O)[O-])ccc2Cl)CC1	11.7	2.6	7.8	53.0*	15.8	53.1*	-3.6
CCCCC(=O)c1ccc(OC(=O)c2ccc([N+](=O)[O-])cc2)cc1	/	1.5	-2.1	/	19.7	/	/
CN1CCC(N(C)S(=O)(=O)c2ccc(NC(=O)c3ccc(S(=O)(=O)N(C)C)cc3)cc2)CC1	1.3	2.4	-0.7	47.3*	-4.1	39.3*	-3.1
CCN1C(N(C)CCc2cccs2)=N[C@@H](c2ccccc2)C(C(=O)OC)=C1C	21.8	-0.1	5.1	52.2*	2.5	52.5*	-2.3
CSc1nc(NCCN(C)C)c2sc3nc(-c4ccco4)c4c(c3c2n1)CCC4	/	-0.6	-0.2	/	18.0	/	/
CC[n+]1cc(-c2ccccc2)nc(N2CCOCC2)n1	19.0	-0.9	16.4	50.8*	-6.8	66.7*	/
CCOc1cc(/C=C2\C(=N)N3N=C(C)SC3=NC2=O)ccc1OCCOc1cccc(OC)c1	0.0	1.1	6.2	2.9	6.9	/	/
O=C1NC[C@@H](CCCCN2CCN(CC3CCCCC3)C(=O)C2=O)N(CCC2CCCCC2)C1=O	/	0.3	/	/	/	/	/
COc1cccc(CNc2ccc(N3CCCCC3)cc2)c1OC	0.0	7.2	10.3	-3.2	51.9	/	/
CCc1nnc(NC(=O)C2CCCO2)s1 (stereo not drawn)	1.5	0.2	-4.2	-2.4	-3.5	/	/
CCN1C(=O)C(=O)N(CC(=O)Nc2ccccc2Oc2ccccc2)C1=O	-8.1	-0.5	4.1	-1.4	-3.5	/	/
O=C(Cc1cccs1)NNC(=S)NCc1ccco1	-6.9	-0.5	-5.8	77.9*	-0.1	-3.6	-3.1
Cc1ccn(C)c(=N)c1	9.7	-0.7	-7.6	48.3*	4.2	56.1*	2.5
